# Data: ChEMBL document CHEMBL1155273, “Search for new pharmacophores for antimalarial activity. Part III: synthesis and bioevaluation of new 6-thioureido-4-anilinoquinazolines” (Eur J Med Chem, 2009)
# The source made the active and inactive calls. No cut-off for these calls is given here.
# Legend:
# Plasmodium falciparum = test: Antimalarial activity against chloroquine-sensitive Plasmodium falciparum 3D7; assay type: functional, organism-based
# [1] = Selectivity index, ratio of CC50 for african green monkey (Cercopithecus aethiops) Vero cells to IC50 for chloroquine-sensitive Plasmodium falciparum 3D7; assay type: functional
# [2] = test system: Plasmodium yoelii nigeriensis; test: Antimalarial activity against multidrug-resistant Plasmodium yoelii nigeriensis infected Swiss mice (Mus musculus) assessed as suppression in parasitaemia at 100 mg/kg, perorally for 4 days measured on day 4; assay type: functional; settings: 96 h, route oral
# In short: (§1)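 Swiss mice infected on day 0 with P. yoelii nigeriensis MDR (N67, chloroquine-resistant) parasitized cells. Groups of five mice received the test compound orally as an aqueous suspension at 50 or 100 mg/kg from day 0 to 4; five controls received vehicle only. Parasitaemia was read from tail-vein thin blood smears on days 4, 7, 14, 21 and 28, or until death.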
# [3] = test system: Plasmodium yoelii nigeriensis; test: Antimalarial activity against multidrug-resistant Plasmodium yoelii nigeriensis infected Swiss mice (Mus musculus) assessed as survival at 100 mg/kg, perorally for 4 days measured on day 7; assay type: functional, organism-based; set-up: dose 100 mg/kg; in short: as §1
# [4] = test system: Plasmodium yoelii nigeriensis; test: Antimalarial activity against multidrug-resistant Plasmodium yoelii nigeriensis infected Swiss mice (Mus musculus) assessed as suppression in parasitaemia at 100 mg/kg, perorally for 4 days measured on day 7; assay type: functional; settings: route oral; in short: as §1
# [5] = test system: Plasmodium yoelii nigeriensis; test: Antimalarial activity against multidrug-resistant Plasmodium yoelii nigeriensis infected Swiss mice (Mus musculus) assessed as survival at 100 mg/kg, perorally for 4 days measured on day 28; assay type: functional; settings: route oral; in short: as §1
MIC (Plasmodium falciparum) [µg/mL],IC50 (Plasmodium falciparum) [µg/mL],SMILES,Ratio CC50/IC50 [1],further results
2,–,S=C(Nc1ccccc1)Nc1ccc2ncnc(Nc3ccccc3)c2c1,–,–
2,0.683,COc1ccc(Nc2ncnc3ccc(NC(=S)Nc4ccc(Br)cc4)cc23)cc1OC,85.7,–
2,–,S=C(Nc1ccc2ncnc(Nc3ccccc3)c2c1)Nc1cccc2ccccc12,–,–
10,–,COc1ccc(Nc2ncnc3ccc(NC(=S)Nc4cccc(C#N)c4)cc23)cc1OC,–,–
2,0.0502,COc1ccc(Nc2ncnc3ccc(NC(=S)Nc4ccc(Br)cc4)cc23)cc1,114.9,–
> 10,–,COc1ccc(Nc2ncnc3ccc(NC(=S)Nc4cccc(C#N)c4)cc23)cc1,–,–
10,–,S=C(Nc1ccc(Br)cc1)Nc1ccc2ncnc(Nc3ccccc3)c2c1,–,–
10,–,FC(F)(F)c1cccc(Nc2ncnc3ccc(NC(=S)Nc4cccc5ccccc45)cc23)c1,–,–
> 10,–,COc1ccc(Nc2ncnc3ccc(NC(=S)Nc4cccc(Cl)c4)cc23)cc1,–,–
> 10,–,N#Cc1cccc(NC(=S)Nc2ccc3ncnc(Nc4cccc(Cl)c4)c3c2)c1,–,–
10,–,COc1ccc(Nc2ncnc3ccc(NC(=S)Nc4ccc(Cl)cc4)cc23)cc1OC,–,–
> 10,–,COc1ccc(Nc2ncnc3ccc(NC(=S)Nc4ccc(Cl)cc4)cc23)cc1,–,–
2,0.0532,COc1ccc(Nc2ncnc3ccc(NC(=S)Nc4cccc(F)c4)cc23)cc1,206.4,–
2,0.792,Fc1cccc(NC(=S)Nc2ccc3ncnc(Nc4ccccc4)c3c2)c1,70.3,–
2,0.243,COc1ccc(Nc2ncnc3ccc(NC(=S)Nc4ccccc4)cc23)cc1,80.4,–
10,–,S=C(Nc1ccccc1)Nc1ccc2ncnc(Nc3cccc(Cl)c3)c2c1,–,–
2,0.385,COc1ccc(Nc2ncnc3ccc(NC(=S)Nc4cccc(F)c4)cc23)cc1OC,63.7,–
10,–,COc1ccc(Nc2ncnc3ccc(NC(=S)Nc4cccc5ccccc45)cc23)cc1,–,–
10,–,FC(F)(F)c1cccc(Nc2ncnc3ccc(NC(=S)Nc4cccc(Cl)c4)cc23)c1,–,–

MIC (Plasmodium falciparum) [µg/mL],IC50 (Plasmodium falciparum) [µg/mL],SMILES,Ratio CC50/IC50 [1],further results
10,–,S=C(Nc1ccc2ncnc(Nc3cccc(Cl)c3)c2c1)Nc1cccc2ccccc12,–,–
2,0.443,N#Cc1cccc(NC(=S)Nc2ccc3ncnc(Nc4cccc(C(F)(F)F)c4)c3c2)c1,5.5,–
10,–,COc1cccc(Nc2ncnc3ccc(NC(=S)Nc4cccc5ccccc45)cc23)c1,–,–
2,0.207,COc1ccc(Nc2ncnc3ccc(NC(=S)Nc4cccc5ccccc45)cc23)cc1OC,133.8,–
2,–,S=C(Nc1ccc(Cl)cc1)Nc1ccc2ncnc(Nc3ccccc3)c2c1,–,–
1,0.0267,COc1cccc(Nc2ncnc3ccc(NC(=S)Nc4cccc(F)c4)cc23)c1,510.7,–
2,0.813,S=C(Nc1cccc(Cl)c1)Nc1ccc2ncnc(Nc3ccccc3)c2c1,29,–
10,–,COc1cccc(Nc2ncnc3ccc(NC(=S)Nc4ccc(Cl)cc4)cc23)c1,–,–
10,–,COc1ccc(Nc2ncnc3ccc(NC(=S)Nc4cccc(Cl)c4)cc23)cc1OC,–,–
2,0.303,COc1ccc(Nc2ncnc3ccc(NC(=S)Nc4ccccc4)cc23)cc1OC,90,–
1,0.021,COc1cccc(Nc2ncnc3ccc(NC(=S)Nc4cccc(C#N)c4)cc23)c1,453,–
10,–,Fc1cccc(NC(=S)Nc2ccc3ncnc(Nc4cccc(C(F)(F)F)c4)c3c2)c1,–,–
2,0.526,S=C(Nc1ccc(Br)cc1)Nc1ccc2ncnc(Nc3cccc(Cl)c3)c2c1,1,–
2,0.992,FC(F)(F)c1cccc(Nc2ncnc3ccc(NC(=S)Nc4ccccc4)cc23)c1,69,–
10,–,FC(F)(F)c1cccc(Nc2ncnc3ccc(NC(=S)Nc4ccc(Cl)cc4)cc23)c1,–,–
10,–,S=C(Nc1ccc(Cl)cc1)Nc1ccc2ncnc(Nc3cccc(Cl)c3)c2c1,–,–
2,0.258,COc1cccc(Nc2ncnc3ccc(NC(=S)Nc4ccccc4)cc23)c1,38.7,–
> 10,–,N#Cc1cccc(NC(=S)Nc2ccc3ncnc(Nc4ccccc4)c3c2)c1,–,–

SMILES,MIC (Plasmodium falciparum) [µg/mL],IC50 (Plasmodium falciparum) [µg/mL],Ratio CC50/IC50 [1],further results
FC(F)(F)c1cccc(Nc2ncnc3ccc(NC(=S)Nc4ccc(Br)cc4)cc23)c1,2,0.0392,67.1,inhibition in vivo at 100 mg/kg [2]: 9.78%; Activity [3]: inactive
Fc1cccc(NC(=S)Nc2ccc3ncnc(Nc4cccc(Cl)c4)c3c2)c1,10,–,–,inhibition in vivo at 100 mg/kg [4]: 61.1%; inhibition in vivo at 100 mg/kg [2]: 85.7%
COc1cccc(Nc2ncnc3ccc(NC(=S)Nc4cccc(Cl)c4)cc23)c1,2,0.0115,1615.3,inhibition in vivo at 100 mg/kg [4]: 28.4%; inhibition in vivo at 100 mg/kg [2]: 46.5%
S=C(Nc1cccc(Cl)c1)Nc1ccc2ncnc(Nc3cccc(Cl)c3)c2c1,2,0.0088,556.3,inhibition in vivo at 100 mg/kg [4]: 16.1%; inhibition in vivo at 100 mg/kg [2]: 77.2%
COc1cccc(Nc2ncnc3ccc(NC(=S)Nc4ccc(Br)cc4)cc23)c1,1,0.106,187,inhibition in vivo at 100 mg/kg [4]: 99.9%; Activity [5]: 50%; inhibition in vivo at 100 mg/kg [2]: 100%
